This is a sample that favours compounds with a hit; in the whole collection about 2.1% have one here.
GSTO1 counter: blocks human GSTO1 in RBBP9 counter-screen; recombinant GSTO1, activity-based probe fluorescence polarization; P78417; 300,000 compounds, 1.1% hits; AID 1974; inhibition, % at 5.96 µM;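 active = inhibition above the campaign mean inhibition plus 3 SD, cut at about 35% in these data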;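 note: 0% = GSTO1-1 with DMSO and 100% = wells lacking GSTO1-1 enzyme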
Target sequence (P78417 whole entry, looked up): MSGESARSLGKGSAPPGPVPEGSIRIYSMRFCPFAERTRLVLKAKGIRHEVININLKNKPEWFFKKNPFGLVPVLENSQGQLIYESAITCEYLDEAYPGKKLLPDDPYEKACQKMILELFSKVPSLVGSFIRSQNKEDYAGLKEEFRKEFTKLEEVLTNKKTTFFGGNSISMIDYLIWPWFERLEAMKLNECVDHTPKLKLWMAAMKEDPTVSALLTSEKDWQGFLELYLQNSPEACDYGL
PP1 inh: blocks human PP1-alpha phosphatase, a PP5 counter-screen; inhibition, % at 6.7 µM; 320,000 compounds, 0.9% hits; purified PP1alpha, OMFP fluorescence; P62136;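 active = inhibition above the mean inhibition of all tested compounds plus 3 SD, computed separately for each screening campaign, cut at about 15% in these data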
TDP2 inh: TDP2 (human) inhibition, absorbance primary screen. recombinant TDP2, T5PNP hydrolysis, p-nitrophenol absorbance 415 nm. inhibition, % at 12.8 µM. 370,000 compounds, 0.34% hits. AID 720702;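 active = inhibition above the mean of all tested compounds plus 3 SD, set per campaign, cut at about 25% in these data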;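 note: 0% = DMSO with enzyme and 100% = buffer with substrate but no TDP2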
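Assay system: Recombinant human TDP2 | Quantity: 120 nM TDP2 per well | Incubation: 2 h at 37 °C | Signal: Epi absorbance | Evaluation: Percent inhibition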
Apaf1 inhib: inhibitors of human Apaf-1 apoptosome; O14727; reconstituted apoptosome caspase-3 activity, DEVD-Rh110 fluorescence; inhibition, % at 20 µM; 330,000 compounds, 0.71% hits; AID 489030; active = inhibition of at least 40% at 20 µM;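 note: plate controls were DMSO wells for no effect and DEVD-CHO caspase inhibitor wells for full effect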
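Material: biochemical Apaf-1 apoptosome reconstitution. Medium: Hepes buffer, pH 7.5. Also added: cytochrome c activation, bis-DEVD rhodamine 110 substrate. Timing: 30 min compound preincubation, 50 min activation, room temperature. Measured by: rhodamine 110 fluorescence at Ex 480/Em 540 nm.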
PP5 inh: inhibitors of human protein phosphatase 5 (PP5); P53041; purified PP5c, OMFP substrate fluorescence; inhibition, % at 6.7 µM; 320,000 compounds, 0.18% hits; AID 1987;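 active = inhibition above the campaign's mean inhibition across all tested compounds plus 3 SD, cut at about 9.5% in these data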;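 note: 0% = DMSO only and 100% = 100 µM cantharidin control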
Starred values were filed as active, the others as inactive; · = not tested or not shown.

SMILES | GSTO1 counter | PP1 inh | TDP2 inh | Apaf1 inhib | PP5 inh
Cc1cc(C)c(S(=O)(=O)Nc2ccc(O)cc2)cc1C | 7 | -1 | · | 3 | 3
COC(=O)N/N=C1/C/C(=N\NC(=O)OC)c2ccccc21 | 17 | -2 | 50* | 18 | -2
CC1CCCN(CCCNS(=O)(=O)c2cc3c(cc2Br)CCN3C(=O)C2CC2)C1 (centres undefined) | · | · | 7 | · | ·
Cc1cc(C)c2[nH]c(=O)c(CN(Cc3cccs3)C(=S)NCc3ccco3)cc2c1 | -8 | 16* | -25 | 18 | 2
COc1ccc(N2CCN(C(=O)c3ccc4c(c3)NC(=O)C(CSCc3ccc(C)cc3)N4)CC2)cc1 (centres undefined) | 1 | 19* | · | 17 | 0
O=C(NC(NC(=S)Nc1ccccc1Cl)C(Cl)(Cl)Cl)c1cccc(Cl)c1 (centres undefined) | -31 | 15 | -14 | 13 | 5
Cc1cccc(N(Cc2ccccc2)C(=O)Cc2ccc(S(=O)(=O)N3CCOCC3)s2)c1 | -10 | 17* | -1 | 19 | 0
O=C(NCCc1ccccc1)OCc1cn(-c2ccccc2Cl)nn1 | · | · | 1 | · | ·
CCOc1ccccc1NC(=O)C1C2C=CC(C2)C1C(=O)O (centres undefined) | 2 | -2 | 9 | -11 | 1
COc1cccc(C(=O)Nc2ccc3nc(N4CCN(c5ncccn5)CC4)cc(C)c3c2)c1OC | 37* | 6 | · | 31 | 6
CCC(C)N(CC(=O)Nc1cccc(C)c1C)C(=O)CCl (centres undefined) | 52* | -4 | · | -15 | -1
Cc1ccc(C2C(C(=O)c3cc4ccccc4o3)=C(O)C(=O)N2c2cc(C)on2)cc1 (centres undefined) | -22 | 22* | 9 | 20 | -1
CC(C)(C)c1cc(CN2CCC(O)CC2)cc(C(C)(C)C)c1O | -9 | -5 | -6 | 1 | 3
Cc1cnc(C(=O)OC(C)C(=O)c2c(C)[nH]c3ccccc23)cn1 (centres undefined) | 6 | -1 | 9 | 0 | 1
O=C(NNC(=O)c1cc(O)c(O)c(O)c1)NC1CCCCC1 | 36* | -2 | 1 | 2 | 1
COc1ccc(S[C@]2(C(=O)N3CCN(c4ncccn4)CC3)CC(=O)N(c3ccsc3)[C@@H]2c2ccc(OC)cc2)cc1 | · | · | 4 | · | ·
CCC[C@H]1[C@H](N)CC[C@@]23CCCN2C(=O)CCC[C@@H]13 | · | · | -8 | · | ·
O=C(Cn1nc(-c2ccccc2)ccc1=O)NCCc1ccccc1F | · | · | -1 | · | ·
O=C(c1ccco1)N(CCC(c1ccccc1)c1ccco1)Cc1ccco1 (centres undefined) | 0 | 17* | 1 | 14 | 3
O=C(Cc1cccc2ccccc12)NC(NC(=S)Nc1ccccc1Cl)C(Cl)(Cl)Cl (centres undefined) | -16 | 16* | 9 | 6 | 1
CCOc1cc(-c2c(C#N)c(N)nc3c2CCc2ccccc2-3)ccc1O | -24 | 3 | -4 | 9 | 4
Cc1ccc(NC(=O)CC(=O)c2ccc([N+](=O)[O-])cc2)cc1S(=O)(=O)Nc1cccc(Cl)c1 | -44 | 17* | 1 | 13 | 6
COc1cccc(NC(=O)C2CCC(CNS(=O)(=O)c3ccc4c(c3)CC(C)N4C(C)=O)CC2)c1 (centres undefined) | 35* | -2 | -4 | 1 | 5
C=C1N(C)c2cc([N+](=O)[O-])c(N)cc2C1(C)C | 36* | 1 | 9 | 14 | 0
NC(=S)n1[nH]c(-c2ccc([N+](=O)[O-])cc2)c(N=Nc2ccc(O)cc2)c1=O | 32 | 17* | 10 | 0 | 1
SMILES | GSTO1 counter | PP1 inh | TDP2 inh | Apaf1 inhib | PP5 inh
Cc1cccc2nc(-c3ccccc3)c(-c3ccc(CN4CCC(n5cc(-c6ccccc6)[nH]c5=O)CC4)cc3)nc12 | · | · | -1 | · | ·
COc1ccccc1NC(=S)NCc1cccnc1 | 7 | -2 | -6 | -3 | 1
COc1ccc2[nH]c3c(=O)n(/N=C/c4ccc(OC)c(CN5CCCC5)c4)c(C)nc3c2c1 | 7 | 7 | -11 | 43* | -1
C/C(=N\NC(=O)CSCc1ccccc1Cl)c1cc(O)ccc1O | 40* | -4 | -4 | -8 | 2
CCOc1ccc(NC(=O)CN(C)C(=O)c2ccc(COc3ccccc3)o2)cc1OCC | -1 | -4 | -5 | 8 | -1
Fc1ccc(-n2nnc(-c3cccnc3Cl)n2)cc1 | 0 | 0 | 13 | 3 | 4
Cc1ccccc1NC(=O)COc1coc(CN2CCCc3ccccc32)cc1=O | -10 | 0 | 11 | 11 | 3
Cc1cc(N/N=C/c2ccc(O)cc2O)nc(-n2nc(C)cc2C)n1 | -3 | 16* | 8 | · | 6
NC(N)=NS(=O)(=O)c1ccc(NC(=S)NC(=O)c2sc3ccccc3c2Cl)cc1 | -2 | 16* | 2 | -4 | 1
